In ChEMBL document CHEMBL4732116, “Discovery of novel CA-4 analogs as dual inhibitors of tubulin polymerization and PD-1/PD-L1 interaction for cancer treatment” (Eur J Med Chem, 2021):
pIC50: −log10 of the molar value. Activity calls are given as the source filed them. No cut-off for these calls is given here.

Experiments:
HepG2 = experiment: Antiproliferative activity against human HepG2 cells assessed as reduction in cell viability measured after 48 hrs by CCK8 assay; format: functional, cell-based; details: HepG2, 48 h
Outline: (§1)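 Cells pre-incubated 24 h at 37 °C, 5% CO2, then exposed to compounds over a concentration range in medium with 0.1% DMSO for a further 48 h at 37 °C. CCK-8 read-out as absorbance at 450 nm. IC50 taken from dose-response curves. Three independent experiments.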

MC-38 = experiment: Antiproliferative activity against mouse MC38 cells assessed as reduction in cell viability measured after 48 hrs by CCK8 assay; format: functional, cell-based; details: MC-38, 48 h; outline: as §1
HeLa = experiment: Antiproliferative activity against human HeLa cells assessed as reduction in cell viability measured after 48 hrs by CCK8 assay; format: functional, cell-based; outline: as §1
B16-F10 = experiment: Antiproliferative activity against mouse B16-F10 cells assessed as reduction in cell viability measured after 48 hrs by CCK8 assay; format: functional, cell-based; details: B16-F10, 48 h; outline: as §1
[1] = Antiproliferative activity against human A549/PTX cells assessed as reduction in cell viability measured after 48 hrs by CCK8 assay; format: functional, cell-based; details: A549/Taxol; outline: as §1
HEK293 = experiment: Cytotoxicity against HEK293 cells assessed as reduction in cell viability measured after 48 hrs by CCK8 assay; format: cell-based; details: Homo sapiens, HEK293, 48 h; outline: as §1
NCM460 = experiment: Cytotoxicity against human NCM460 cells assessed as reduction in cell viability measured after 48 hrs by CCK8 assay; format: cell-based; details: NCM460, 48 h; outline: as §1
[2] = (§2) Inhibition of pig brain tubulin polymerization by spectrophotometric method; format: tissue-based, Sus scrofa
Outline: (§3)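 Pig brain tubulin (three assembly/disassembly cycles, phosphocellulose P11 purification) mixed with compound at various concentrations in PEM buffer (100 mM PIPES, 1 mM MgCl2, 1 mM EGTA) with 1 mM GTP, 5% glycerol; polymerization read at 340 nm, 37 °C; plateau absorbance used.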

[3] = target: Programmed cell death protein 1/Programmed cell death 1 ligand 1 (Homo sapiens, UniProt Q9NZQ7); experiment: Inhibition of PD1/PDL1 (unknown origin) protein-protein interaction measured after 15 mins by HTRF assay; format: protein-complex assay
Programmed cell death protein 1/Programmed cell death 1 ligand 1, sequence (Q15116 whole entry): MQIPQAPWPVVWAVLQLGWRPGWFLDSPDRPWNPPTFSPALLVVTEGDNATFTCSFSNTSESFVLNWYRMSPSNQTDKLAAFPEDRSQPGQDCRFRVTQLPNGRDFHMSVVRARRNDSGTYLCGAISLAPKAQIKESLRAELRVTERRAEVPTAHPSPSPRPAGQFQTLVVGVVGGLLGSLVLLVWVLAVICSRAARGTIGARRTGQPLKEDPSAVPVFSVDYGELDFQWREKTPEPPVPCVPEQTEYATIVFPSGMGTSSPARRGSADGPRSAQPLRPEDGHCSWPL
Programmed cell death protein 1/Programmed cell death 1 ligand 1, sequence (Q9NZQ7 whole entry): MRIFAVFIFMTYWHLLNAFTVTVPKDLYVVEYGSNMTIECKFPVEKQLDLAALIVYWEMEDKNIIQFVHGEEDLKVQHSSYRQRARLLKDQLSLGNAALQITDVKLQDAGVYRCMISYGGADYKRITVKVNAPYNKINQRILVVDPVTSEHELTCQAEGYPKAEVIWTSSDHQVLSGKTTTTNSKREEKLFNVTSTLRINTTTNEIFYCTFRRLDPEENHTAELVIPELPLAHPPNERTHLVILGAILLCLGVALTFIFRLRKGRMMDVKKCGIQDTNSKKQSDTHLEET

Sus scrofa = species on record: Sus scrofa; experiment: as §2; format: tissue-based; outline: as §3
Tubulin (Homo sapiens) = Tubulin (Homo sapiens) (UniProt P68371+Q9H4B7+P0DPH7+P68366+Q13509+Q71U36+P04350+Q3ZCM7+P07437+P68363+Q9BQE3+Q6PEY2+Q13885+Q9BVA1+Q9BUF5); experiment: Disruption of microtubule network in human HepG2 cells at 5 uM measured after 24 hrs by immunofluorescence assay; format: cell-based
Outline: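 HepG2 cells on glass coverslips, treated 24 h after plating for 24 h (vehicle 0.1% DMSO). Fixed 15 min in 4% formaldehyde, permeabilized 5 min in 0.2% Triton X-100, blocked 30 min in 5% BSA. Immunostained with anti-tubulin antibody, then imaged by confocal laser scanning.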

Compound	pIC50 (HepG2)	pIC50 (MC-38)	pIC50 (HeLa)	pIC50 (B16-F10)	pIC50 [1]	pIC50 (HEK293)	pIC50 (NCM460)	pIC50 [2]	pIC50 [3]	inhibition (Sus scrofa)	inhibition (Tubulin (Homo sapiens))
COc1ccc(/C=C\c2cc(OC)c(OC)c(OC)c2)cc1OCc1ccc(CN2CC[C@@H](C(=O)O)C2)cc1	5.64	5.20	4.89	< 5.00	< 4.70	4.57	< 4.30	< 3.70	< 4.00		
COc1ccc(/C=C\c2cc(OC)c(OC)c(OC)c2)cc1OCc1ccc(CN2CCCCC2C(=O)NCCN)cc1 (configuration not stated)	5.32	< 5.00	5.14	5.34	5.57	< 4.30	< 4.30		4.18		
CC(=O)O[C@H]1C(=O)[C@@]2(C)[C@H]([C@H](OC(=O)c3ccccc3)[C@]3(O)C[C@H](OC(=O)[C@H](O)[C@@H](NC(=O)c4ccccc4)c4ccccc4)C(C)=C1C3(C)C)[C@]1(OC(C)=O)CO[C@@H]1C[C@@H]2O										inactive	
COc1ccc(/C=C\c2cc(OC)c(OC)c(OC)c2)cc1OCc1ccc(CO)cc1	5.62	5.24	5.12	5.18	4.92	4.43	< 4.30		< 4.00		
COc1ccc(/C=C\c2cc(OC)c(OC)c(OC)c2)cc1OCc1ccc(CN2CC(C(=O)O)C2)cc1	< 5.00	< 5.00	5.19	< 5.00	< 4.70	< 4.30	< 4.30		4.38		
COc1ccc(/C=C\c2cc(OC)c(OC)c(OC)c2)cc1O [COMBRETASTATIN A4]	6.23	7.10	7.22	7.30	6.21	4.96	4.92	5.37	< 4.00		
COc1ccc(/C=C\c2cc(OC)c(OC)c(OC)c2)cc1OCc1ccc(C=O)cc1											Active
COc1ccc(/C=C\c2cc(OC)c(OC)c(OC)c2)cc1OCc1ccc(CN2CCCCC2C(=O)NCCNC(=O)OC(C)(C)C)cc1 (configuration not stated)	5.96	5.72	5.70	5.33	4.82	4.32	4.55	3.70	< 4.00		
COc1ccc(/C=C\c2cc(OC)c(OC)c(OC)c2)cc1OCc1ccc(CNCCN(C)C)cc1	5.36	5.85	5.03	< 5.00	5.80	4.41	4.46		< 4.00		
COc1ccc(/C=C\c2cc(OC)c(OC)c(OC)c2)cc1OCc1ccc(CN2CC[C@H](C(=O)O)C2)cc1	5.19	< 5.00	< 5.00	5.15	4.92	< 4.30	< 4.30		4.41		
COc1ccc(/C=C\c2cc(OC)c(OC)c(OC)c2)cc1OCc1ccc(CN2CC[C@H](O)C2)cc1	5.18	5.14	4.98	< 5.00	5.23	< 4.30	4.29		4.05		
COc1ccc(/C=C\c2cc(OC)c(OC)c(OC)c2)cc1OCc1ccc(CNCCNC(C)=O)cc1	5.21	5.74	5.19	5.60	5.96	< 4.30	4.27	4.22	4.35		
COc1ccc(/C=C\c2cc(OC)c(OC)c(OC)c2)cc1OCc1ccc(CN[C@H](C(=O)O)[C@@H](C)O)cc1	< 5.00	< 5.00	< 5.00	5.27	< 4.70	< 4.30	< 4.30		4.29		
COc1ccc(/C=C\c2cc(OC)c(OC)c(OC)c2)cc1OCc1ccc(CN2CC[C@@H](O)C2)cc1	5.21	5.16	< 5.00	< 5.00	5.05	< 4.30	4.28		< 4.00		
COc1ccc(/C=C\c2cc(OC)c(OC)c(OC)c2)cc1OCc1ccc(CNC(C)(C)C(=O)O)cc1	5.19	< 5.00	< 5.00	< 5.00	< 4.70	< 4.30	< 4.30		< 4.00		
COc1ccc(/C=C\c2cc(OC)c(OC)c(OC)c2)cc1OCc1ccc(CN2CCCC[C@H]2C(=O)O)cc1	< 5.00	< 5.00	< 5.00	< 5.00	< 4.70	< 4.30	< 4.30	< 3.70	< 4.00		
COc1ccc(/C=C\c2cc(OC)c(OC)c(OC)c2)cc1OCc1ccc(CN2C[C@H](O)C[C@@H]2C(=O)O)cc1	< 5.00	< 5.00	< 5.00	< 5.00	< 4.70	< 4.30	< 4.30		< 4.00		
COc1ccc(/C=C\c2cc(OC)c(OC)c(OC)c2)cc1OCc1ccc(CN2CCCC[C@@H]2C(=O)O)cc1	< 5.00	< 5.00	< 5.00	< 5.00	< 4.70	4.38	< 4.30		< 4.00		
COc1ccc(/C=C\c2cc(OC)c(OC)c(OC)c2)cc1OCc1ccc(CN2CCCCC2C(=O)O)cc1 (configuration not stated)	5.51	5.27	4.85	< 5.00	4.99	< 4.30	< 4.30		< 4.00		
COc1ccc(/C=C\c2cc(OC)c(OC)c(OC)c2)cc1OCc1ccc(CN2C[C@H](O)[C@@H](F)C2)cc1	5.28	< 5.00	5.04	< 5.00	4.72	4.54	4.42		4.28		
COc1ccc(/C=C\c2cc(OC)c(OC)c(OC)c2)cc1OCc1ccc(CN[C@H](C(=O)O)[C@H](C)O)cc1	< 5.00	< 5.00	< 5.00	< 5.00	< 4.70	< 4.30	< 4.30		4.23		
COc1ccc(/C=C\c2cc(OC)c(OC)c(OC)c2)cc1OCc1ccc(CNCCO)cc1	5.23	5.92	5.36	5.18	6.10	< 4.30	4.41		4.04		
